# Published values of several laboratories.
# Compare with care: the assays were run in different laboratories.
# Organism: Staphylococcus aureus
# Observed: microbial growth
SMILES,method,strain,time,notes,MIC
COc1cc(/C=N\NC(=O)c2ccc(Br)cc2)ccc1OC(=O)c1cccs1,,,,,> 128 µg/mL
CO[C@H]1C[C@@H]2CC[C@@H](C)[C@@](O)(O2)C(=O)C(=O)N2CCCC[C@H]2C(=O)O[C@H]([C@H](C)C[C@@H]2CC[C@@H](OCCO)[C@H](OC)C2)CC(=O)[C@H](C)/C=C(\C)[C@@H](O)[C@@H](OC)C(=O)[C@H](C)C[C@H](C)/C=C/C=C/C=C/1C,,NCTC8325,,,> 30 µM
CC(C)Oc1c(NC(=O)c2ccc(NC(=O)[C@H](CC(N)=O)NC(=O)c3ccc(NC(=O)C(C)Oc4ccccc4)cc3)cc2)ccc(C(=O)Nc2ccc(C(=O)O)cc2)c1O (stereo partly drawn),,ATCC29213,,,> 64 µg/mL
O=C(O)CN1C(=O)/C(=C/c2ccc(-c3ccc(N(c4ccccc4)c4ccccc4)cc3)cc2)SC1=S,broth dilution,ATCC6538,,,3.9 µg/mL
Cc1ccc2nc(-c3ccco3)[nH]c2c1,broth dilution,ATCC29213 MSSA,,,256 µg/mL
O=C1NN=C(N=Cc2ccc(O)c(O)c2)C1=NNn1c(-c2ccccc2)nc2ccccc2c1=O,broth dilution,,24 h,,107 µM
Fc1cc(-c2cccc3ncc(-c4cnn(C5CCNCC5)c4)nc23)cc(F)c1CN1CCOCC1,,NCTC8325,,,> 30 µM
C[n+]1c(/C=C/c2ccc(O)cc2)cc(/C=C2\Sc3ccccc3N2CCCN2CCCC2)c2ccccc21.[I-],broth dilution,ATCCBAA44,,,32 µg/mL
Cc1cc2c(F)c(Oc3ncnn4cc(OC[C@@H](C)O)c(C)c34)ccc2[nH]1,,NCTC8325,,,> 30 µM
O=C1NC(=S)S/C1=C\c1ccc(-c2ccc(N(c3ccccc3)c3ccccc3)cc2)c2ccccc12,broth dilution,ATCC25923,,,500 µg/mL
C/C=C(\C)c1cc(OC(=O)c2c(C)c(Cl)c(O)c(Cl)c2O)c(C)c(O)c1C(=O)O,broth dilution,16339,,,> 64 µg/mL
CSc1nc(O)n2nccc2n1,,,,,> 128 µg/mL
COC(=O)c1cc(Sc2ccc(NC(=O)Nc3ccc(Cl)c(C(F)(F)F)c3)cc2)ccn1,,NCTC8325,24 h,,3 µM
CN[C@H](CC(C)C)C(=O)N[C@H]1C(=O)N[C@@H](CC(N)=O)C(=O)N[C@H]2C(=O)N[C@H]3C(=O)N[C@H](C(=O)N[C@H](C(=O)O)c4cc(O)cc(O)c4-c4cc3ccc4O)[C@H](O)c3ccc(c(Cl)c3)Oc3cc2cc(c3O[C@@H]2O[C@H](CO)[C@@H](O)[C@H](O)[C@H]2O[C@H]2C[C@](C)(N)[C@H](O)[C@H](C)O2)Oc2ccc(cc2Cl)[C@H]1O,broth dilution,ATCC29213,,,1 µg/mL
O=C1NN=C(N=Cc2ccccc2O)C1=NNn1c(-c2ccccc2)nc2ccccc2c1=O,broth dilution,,24 h,,111 µM
C/C=C(\C)c1cc(O)c(C)c(OC(=O)c2c(C)c(Cl)c(O)c(Cl)c2O)c1,broth dilution,CCARM3090,,,4 µg/mL
C=CCOc1c(C)c(O)c(C(=O)/C=C/c2ccccc2)c(OC)c1C,broth dilution,ATCC25923,,,> 5000 µg/mL
O=S(=O)(NCCNC/C=C/c1ccc(Br)cc1)c1cccc2cnccc12,,NCTC8325,,,> 30 µM
CC[C@H]1OC(=O)[C@H](C)[C@@H](O[C@H]2C[C@@](C)(OC)[C@@H](O)[C@H](C)O2)[C@H](C)[C@@H](O[C@@H]2O[C@H](C)C[C@H](N(C)C)[C@H]2O)[C@](C)(O)C[C@@H](C)C(=O)[C@H](C)[C@@H](O)[C@]1(C)O,,147,,clinical isolate,37.5 µM
CN1CCN(CCOc2cc(OC3CCOCC3)c3c(Nc4c(Cl)ccc5c4OCO5)ncnc3c2)CC1,,NCTC8325,,,> 30 µM
Oc1ccc(Br)cc1-c1nc2ccccc2[nH]1,broth dilution,ATCC29213 MSSA,,,64 µg/mL
CN(C)[C@@H]1C(O)=C(C(N)=O)C(=O)[C@@]2(O)C(O)=C3C(=O)c4c(O)cccc4[C@@](C)(O)[C@H]3C[C@@H]12,,ATCC43300,,,2 µg/mL
O=C(O)c1cn(C2CC2)c2cc(N3CCNCC3)c(F)cc2c1=O,broth dilution,ATCC43300,,,0.24 µg/mL
Cc1ccc2nc(-c3ccc([N+](=O)[O-])cc3)n(Cc3ccccc3Cl)c2c1,broth dilution,ATCC29213 MSSA,,,32 µg/mL
CC(C)Oc1c(NC(=O)c2ccc(NC(=O)[C@H](CC(N)=O)NC(=O)c3ccc(NC(=O)c4ccc(C#N)c(F)c4)cc3)cc2)ccc(C(=O)Nc2ccc(C(=O)O)cc2)c1O,,ATCC29213,,,2 µg/mL
O=C(CCCCCC[P+](c1ccccc1)(c1ccccc1)c1ccccc1)Nc1cc(O)c(O)c(O)c1.[Br-],broth dilution,ATCC43300 MRSA,18 h,,32 µg/mL
Clc1cccc(NCc2ccc(Oc3ccccn3)cc2)c1,,,,,1.8 µg/mL
CN[C@H](CC(C)C)C(=O)N[C@H]1C(=O)N[C@@H](CC(N)=O)C(=O)N[C@H]2C(=O)N[C@H]3C(=O)N[C@H](C(=O)N[C@H](C(=O)O)c4cc(O)cc(O)c4-c4cc3ccc4O)[C@H](O)c3ccc(c(Cl)c3)Oc3cc2cc(c3O[C@@H]2O[C@H](CO)[C@@H](O)[C@H](O)[C@H]2O[C@H]2C[C@](C)(N)[C@H](O)[C@H](C)O2)Oc2ccc(cc2Cl)[C@H]1O,broth dilution,ATCC25923,,,0.98 µg/mL
COc1cccc(-c2nc3ccccc3[nH]2)c1,broth dilution,ATCC29213 MSSA,,,256 µg/mL
CC(C)Oc1c(NC(=O)c2ccc(NC(=O)[C@H](CC(N)=O)NC(=O)c3ccc(NC(=O)c4cccc(N)c4)cc3)cc2)ccc(C(=O)Nc2ccc(C(=O)O)cc2)c1O,,ATCC29213,,,> 64 µg/mL
CN(C)[C@@H]1C(O)=C(C(N)=O)C(=O)[C@@]2(O)C(O)=C3C(=O)c4c(O)cccc4[C@@](C)(O)[C@H]3C[C@@H]12,broth dilution,25923,,,0.15 µM
CO[C@H]1C[C@@H]2CC[C@@H](C)[C@@](O)(O2)C(=O)C(=O)N2CCCC[C@H]2C(=O)O[C@H]([C@H](C)C[C@@H]2CC[C@@H](OC(=O)C(C)(CO)CO)[C@H](OC)C2)CC(=O)[C@H](C)/C=C(\C)[C@@H](O)[C@@H](OC)C(=O)[C@H](C)C[C@H](C)/C=C/C=C/C=C/1C,,NCTC8325,,,> 30 µM
CC(C)Oc1c(NC(=O)c2ccc(NC(=O)[C@H](CC(N)=O)NC(=O)c3ccc(C#Cc4ccc(C#N)cc4)cc3)cc2)ccc(C(=O)Nc2ccc(C(=O)O)cc2)c1O,,ATCC29213,,,≤ 0.03 µg/mL
COc1c(C)c(OC(C)=O)c(C)c(OC(C)=O)c1C(=O)/C=C/c1ccccc1,broth dilution,ATCC25923,,,5000 µg/mL
COc1cccc(-c2nc3ccc(C)cc3[nH]2)c1,broth dilution,ATCC29213 MSSA,,,128 µg/mL
C/C=C(\C)c1cc(OC(=O)c2c(O)c(C)c(O)c(Cl)c2/C(C)=C/C)c(C)c(O)c1C(=O)O,broth dilution,6917,,,> 64 µg/mL
CCCCCCC#Cc1cncc(-c2nnc(SCc3ccc(C#N)cc3)n2C)c1,,MRSA,,drug-resistant strain,≥ 20 µg/mL
CCn1cc(C(=O)O)c(=O)c2cc(F)c(N3CCNCC3)cc21,broth dilution,ATCC11632,18 h,,< 5 µg/mL
CC1(C(=O)O)CCC(C(=O)Nc2ccc(Nc3ccccc3)cc2)C1(C)C (stereo not drawn),,,,,> 128 µg/mL
C=CCn1c(-c2ccc(OC)c(OC)c2)nc2ccccc21,broth dilution,ATCC29213 MSSA,,,128 µg/mL
COc1cc(C(=O)Nc2ccc(C(=O)N[C@@H](CC(N)=O)C(=O)Nc3ccc(C(=O)Nc4ccc(C(=O)Nc5ccc(C(=O)O)cc5)c(O)c4OC(C)C)cc3)cc2)ccc1C#N,,ATCC29213,,,> 64 µg/mL
COc1cc2/c(=N/c3ccc(Br)cc3F)nc[nH]c2cc1OCC1CCN(C)CC1,,NCTC8325,,,> 30 µM
